Measurements reported in ChEMBL document CHEMBL5214977, “Discovery and Optimization of Quinoline Analogues as Novel Potent Antivirals against Enterovirus D68” (J Med Chem, 2022).
pEC50: −log10 of the molar value. Active and inactive are the calls of the source. No cut-off for these calls is given here.

Columns and labels:
enterovirus D68 [1] = assay: Antiviral activity against Enterovirus D68 infected in human RD cells assessed as inhibition of viral replication at 2 uM treated for 14 hrs by qRT-PCR analysis; type: functional, organism-based
Method in brief: (§1)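 RD cells grown for 24 h were infected at 0 h with EV-D68 (MOI 0.01), and virus was washed off at 1 hpi. Compound at 2 μM or DMSO was added over set windows (0–1 h, after 1 hpi, or 0–14 h). Supernatants were collected at 14 hpi. Viral RNA copies were measured by qRT-PCR against a copy-number standard curve. Values are mean ± SD.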

enterovirus D68 [2] = assay: Antiviral activity against Enterovirus D68 infected in human RD cells assessed as inhibition of VP1 expression level incubated for 1.5 hrs by Western blot analysis; type: functional, organism-based; settings: dose 0.1-10 µM, DDE = dose-dependent effect
Method in brief: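 RD cells (8.0 × 10^4 per well) were grown for 24 h, then infected with EV-D68 at MOI 0.01 for 1.5 h with gradient-diluted compound or DMSO. Lysates were made at 12 hpi in RIPA buffer and run on 10% SDS-PAGE. Blots were probed with anti-EV-D68 VP1 and anti-tubulin antibodies, with HRP secondary and ECL detection.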

enterovirus D68 [3] = assay: Antiviral activity against Enterovirus D68 infected in human RD cells assessed as inhibition of viral replication at 2 uM treated for 1 hr by qRT-PCR analysis; type: functional, organism-based; method in brief: as §1
enterovirus D68 [4] = assay: Antiviral activity against Enterovirus D68 infected in human RD cells assessed as inhibition of VP1 expression level incubated for 12 hrs by Hoechst 33342 staining based immunofluorescence assay; type: functional, organism-based; settings: dose 0.1-10 µM, DDE = dose-dependent effect
Method in brief: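 RD cells were infected with EV-D68 at MOI 1 together with compound for 12 h. Cells were fixed in 4% formaldehyde for 30 min and permeabilized in 0.1% Triton X-100 for 30 min, then blocked with 5% bovine serum. Staining used rabbit anti-VP1 with an Alexa-546 secondary and 1 μM Hoechst33342 nuclear stain, imaged by fluorescence microscopy.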

enterovirus D68 [5] = assay: Antiviral activity against Enterovirus D68 infected in human RD cells assessed as inhibition of viral replication at 1 uM incubated for 1.5 hrs by crystal violet staining based plaque formation assay; type: functional, organism-based
Method in brief: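 Overnight RD monolayers received serially diluted virus stock plus compound for 1.5 h. Supernatant was removed and cells were overlaid with 2× DMEM containing 2% low-melting agarose. At 72 hpi cells were fixed with 4% paraformaldehyde for 4 h at room temperature and stained with 1% crystal violet to count plaques.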

enterovirus D68 [6] = assay: Antiviral activity against Enterovirus D68 infected in human RD cells assessed as reduction in thermal inactivation of virus at 55 degreeC at 12.5 uM incubated for 72 hrs by TCID50 assay; type: functional, organism-based
Method in brief: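 Compound at 12.5 μM or DMSO was incubated with EV-D68 (2 × 10^6 PFU/ml) at 33 °C for 30 min. The mixture was heated for 2 min at temperatures between 37 and 59 °C, then cooled to 4 °C. Residual titre was measured by TCID50 on RD cells: 10-fold virus dilutions, CPE scored after 72 h, Reed–Muench calculation.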

[7] = Selectivity index, ratio of CC50 for human RD cells to EC50 for Enterovirus-D68 STL-2014-12 infected in human RD cells to; type: toxicity, cell-based
Method in brief: (§2)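 EC50 came from a CPE reduction assay. RD cells (1.5 × 10^4 per well, grown 24 h) were infected with 100 TCID50 of the named strain and given 3-fold dilutions from 0.01 to 200 μM. After 72 h at 37 °C, ATP was read by CellTiter-Glo and normalized to infected and uninfected controls. CC50 came from uninfected cells under the same dilutions, 72 h and ATP readout. SI = CC50/EC50.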

[8] = Oral bioavailability in Sprague-Dawley rat at 5 mg/kg measured upto 24 hrs by LC-MS/MS analysis; type: ADME, organism-based; settings: in vivo
Method in brief: (§3)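 Male SD rats (6–9 or 6–8 weeks old, n = 3 per route) received a single 1 mg/kg iv or 5 mg/kg po dose. The vehicle was 5% DMSO/5% Solutol HS-15/90% water or 5% DMSO/95% HP-β-CD in water. Jugular blood was drawn into heparin at 0.083 (iv only), 0.25, 0.5, 1, 2, 4, 6 and 24 h. Plasma was analysed by LC-MS/MS. Values are mean ± SD.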

[9] = Half life in Sprague-Dawley rat at 1 mg/kg, iv measured upto 24 hrs by LC-MS/MS analysis; type: ADME, organism-based; settings: in vivo; method in brief: as §3
[10] = Half life in Sprague-Dawley rat at 5 mg/kg, po measured upto 24 hrs by LC-MS/MS analysis; type: ADME, organism-based; settings: in vivo; method in brief: as §3
[11] = Metabolic stability in Beagle dog liver microsomes assessed as half life at 1 uM incubated upto 60 mins in presence of NADPH by LC-MS/MS analysis; type: ADME, Canis lupus familiaris, Microsome; settings: 1 h
Method in brief: (§4)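 Test compound at 1 μM final was incubated at 37 °C with 0.5 mg/mL liver microsomal protein and 1 mM NADPH, alongside a no-NADPH control. Samples were quenched at 0, 5, 15, 30 and 60 min into solution containing verapamil internal standard, then centrifuged and analysed by LC-MS/MS. t1/2 and intrinsic clearance were derived from the extent of metabolism.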

[12] = AUC(0 to t) in Sprague-Dawley rat at 1 mg/kg, iv measured upto 24 hrs by LC-MS/MS analysis; type: ADME, organism-based; design: dose 1 mg/kg, time < 24 hrs, route iv; settings: in vivo; method in brief: as §3
RD = assay: Cytotoxicity against human RD cells assessed as inhibition of cell viability by measuring ATP level incubated for 72 hrs by cell titer-glo luminescent cell viability assay; type: functional
Method in brief: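 Uninfected RD cells seeded at 1.5 × 10^4/well and grown 24 h, then exposed to compound in 3-fold dilutions (0.01–200 μM), with DMSO as cell control. ATP read by CellTiter-Glo luminescence after 72 h; CC50 is the 50% cytotoxic concentration.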

[13] = AUC (0 to infinity) in Sprague-Dawley rat at 1 mg/kg, iv measured upto 24 hrs by LC-MS/MS analysis; type: ADME, organism-based; design: dose 1 mg/kg, time < 24 hrs, route iv; settings: in vivo; method in brief: as §3
[14] = Tmax in Sprague-Dawley rat at 5 mg/kg, po measured upto 24 hrs by LC-MS/MS analysis; type: ADME, organism-based; settings: in vivo; method in brief: as §3
enterovirus D68 [15] = assay: Antiviral activity against Enterovirus-D68 STL-2014-12 infected in human RD cells assessed as reduction in virus induced cytopathic effect by measuring ATP level incubated for 72 hrs by cell titer-glo luminescent cell viability assay; type: functional, organism-based
Method in brief: (§5)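 RD cells seeded at 1.5 × 10^4/well and grown 24 h, then given 100 TCID50 virus plus compound in 3-fold dilutions (0.01–200 μM). DMSO control. Incubated 37 °C for 72 h; ATP read by CellTiter-Glo luminescence and normalized to uninfected and infected controls. EC50 is the concentration giving 50% CPE reduction. Strains: STL-2014-12, US/KY/14-18953, US/MO/14-18947, Fermon.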

enterovirus D68 [16] = assay: Antiviral activity against Enterovirus D68 infected in human RD cells assessed as increase in viral RNA release temperature at 10 ug/ml incubated for 15 mins by particle release thermal stability assay (reference value: 52 degree C); type: functional; settings: dose 10 µg/ml, 0.25 h
[17] = C0 in Sprague-Dawley rat at 1 mg/kg, iv measured upto 24 hrs by LC-MS/MS analysis; type: ADME, organism-based; settings: in vivo; method in brief: as §3
[18] = Metabolic stability in human liver microsomes assessed as half life at 1 uM incubated upto 60 mins in presence of NADPH by LC-MS/MS analysis; type: ADME, Microsome; settings: 1 h; method in brief: as §4
[19] = Cmax in Sprague-Dawley rat at 5 mg/kg, po measured upto 24 hrs by LC-MS/MS analysis; type: ADME, organism-based; design: dose 5 mg/kg, time < 24 hrs, route po; settings: in vivo; method in brief: as §3
[20] = Metabolic stability in rat liver microsomes assessed as half life at 1 uM incubated upto 60 mins in presence of NADPH by LC-MS/MS analysis; type: ADME, Microsome; settings: 1 h; method in brief: as §4
[21] = AUC (0 to t) in Sprague-Dawley rat at 5 mg/kg, po measured upto 24 hrs by LC-MS/MS analysis; type: ADME, organism-based; design: dose 5 mg/kg, time < 24 hrs, route po; settings: in vivo; method in brief: as §3
[22] = AUC (0 to infinity) in Sprague-Dawley rat at 5 mg/kg, po measured upto 24 hrs by LC-MS/MS analysis; type: ADME, organism-based; design: time < 24 hrs, dose 5 mg/kg, route po; settings: in vivo; method in brief: as §3
enterovirus D68 [23] = assay: Antiviral activity against Enterovirus-D68 US/KY/14-18953 infected in human RD cells assessed as reduction in virus induced cytopathic effect by measuring ATP level incubated for 72 hrs by cell titer-glo luminescent cell viability assay; type: functional, organism-based; settings: Enterovirus D, US/KY/14-18953, RD; method in brief: as §5
enterovirus D68 [24] = assay: Antiviral activity against Enterovirus-D68 US/MO/14-18947 infected in human RD cells assessed as reduction in virus induced cytopathic effect by measuring ATP level incubated for 72 hrs by cell titer-glo luminescent cell viability assay; type: functional, organism-based; settings: Enterovirus D, US/MO/14-18947, RD; method in brief: as §5
[25] = Selectivity index, ratio of CC50 for human RD cells to EC50 for Enterovirus-D68 US/MO/14-18947 infected in human RD cells; type: toxicity, cell-based; settings: read-out: Ratio CC50/EC50; method in brief: as §2
[26] = Selectivity index, ratio of CC50 for human RD cells to EC50 for Enterovirus-D68 US/KY/14-18953 infected in human RD cells; type: toxicity, cell-based; settings: read-out: Ratio CC50/EC50; method in brief: as §2
[27] = Selectivity index, ratio of CC50 for human RD cells to EC50 for Enterovirus-D68 fermon infected in human RD cells; type: toxicity, cell-based; settings: read-out: Ratio CC50/EC50; method in brief: as §2
enterovirus D68 [28] = assay: Antiviral activity against Enterovirus-D68 fermon infected in human RD cells assessed as reduction in virus induced cytopathic effect by measuring ATP level incubated for 72 hrs by cell titer-glo luminescent cell viability assay; type: functional, organism-based; settings: Enterovirus D; method in brief: as §5
enterovirus D68 [29] = assay: Antiviral activity against Enterovirus-D68 infected in human HeLa cells assessed as reduction in virus induced cytopathic effect incubated for […] by plaque reduction assay; type: functional, organism-based; settings: Enterovirus D
[30] = Enterovirus D, STL-2014-12, RD, 72 h

SMILES: Nc1ccc(-c2ccc3ncc(-c4noc(C(F)(F)F)n4)cc3c2)cc1 [listing 1 of 2 here]
- Activity (enterovirus D68 [1]): Active
- Activity (enterovirus D68 [2]): Dde
- Activity (enterovirus D68 [3]): Active
- Activity (enterovirus D68 [4]): Dde
- Activity (enterovirus D68 [5]): Active
- Activity (enterovirus D68 [6]): Active

SMILES: Nc1ccc(-c2ccc3ncc(-c4noc(C(F)(F)F)n4)cc3c2)cc1 [listing 2 of 2 here]
- Ratio CC50/EC50 [7]: > 50
- F [8]: 23.9%
- t1/2 [9]: 1.92 h
- t1/2 [10]: 1.21 h
- t1/2 [11]: 0.288 h
- AUCt [12]: 253 ng·h/mL
- CC50 (RD): > 2500 nM
- AUC [13]: 268 ng·h/mL
- Tmax [14]: 1 h
- pEC50 (enterovirus D68 [15]; [30]): 7.30
- T (enterovirus D68 [16]): 55 °C
- C0 [17]: 637 ng/mL
- t1/2 [18]: 2.47 h
- Cmax [19]: 108 ng/mL
- t1/2 [20]: 0.683 h
- AUC [21]: 307 ng·h/mL
- AUC [22]: 320 ng·h/mL

SMILES: CCc1nc(-c2cnc3ccc(-c4ccc(N)cc4)cc3c2)no1
- Activity (enterovirus D68 [2]): Dde
- Activity (enterovirus D68 [4]): Dde
- Activity (enterovirus D68 [5]): Active

SMILES: CCc1nc(-c2cnc3ccc(-c4ccc(N)cc4)cc3c2)no1.Cl
- Ratio CC50/EC50 [7]: > 139
- F [8]: 6.8%
- t1/2 [9]: 0.309 h
- pEC50 (enterovirus D68 [23]): 7.15
- pEC50 (enterovirus D68 [24]): 7.15
- selectivity ratio [25]: > 159
- t1/2 [10]: 1.06 h
- AUCt [12]: 157 ng·h/mL
- AUC [13]: 158 ng·h/mL
- selectivity ratio [26]: > 159
- Tmax [14]: 0.417 h
- selectivity ratio [27]: > 185
- pEC50 (enterovirus D68 [15]; rd): 7.10
- pEC50 (enterovirus D68 [28]): 7.22
- C0 [17]: 1370 ng/mL
- Cmax [19]: 36.1 ng/mL
- AUC [21]: 49.5 ng·h/mL
- AUC [22]: 53.8 ng·h/mL

SMILES: Cl.Nc1ccc(-c2ccc3ncc(-c4noc(C(F)(F)F)n4)cc3c2)cc1
- Ratio CC50/EC50 [7]: > 111
- pEC50 (enterovirus D68 [23]): 7.05
- pEC50 (enterovirus D68 [24]): 7.05
- selectivity ratio [25]: > 123
- selectivity ratio [26]: > 123
- selectivity ratio [27]: > 123
- pEC50 (enterovirus D68 [15]; rd): 7.00
- pEC50 (enterovirus D68 [28]): 7.05

SMILES: Cc1cc(CCCOc2c(C)cc(-c3noc(C(F)(F)F)n3)cc2C)on1 [PLECONARIL]
- selectivity ratio ([7]; RD cells, read-out: Ratio CC50/EC50): > 250
- pEC50 (enterovirus D68 [23]): 6.62
- pEC50 (enterovirus D68 [24]): 6.19
- selectivity ratio [25]: > 156
- CC50 (RD): > 200000 nM
- pEC50 (enterovirus D68 [29]): 6.37
- selectivity ratio [26]: > 417
- selectivity ratio [27]: > 333
- pEC50 (enterovirus D68 [15]; [30]): 6.40
- pEC50 (enterovirus D68 [28]): 6.52
- Activity (enterovirus D68 [6]): Active

SMILES: CCOC(=O)c1ccc(OCCC2CCN(c3ccc(C)nn3)CC2)cc1 [PIRODAVIR]
- pEC50 (enterovirus D68 [29]): 5.79
